For 13 compounds, IC50 and Kd results are on record in ChEMBL document CHEMBL2380202, “Identification of substituted 2-thio-6-oxo-1,6-dihydropyrimidines as inhibitors of human lactate dehydrogenase” (Bioorg Med Chem Lett, 2013).

Molecules are shown by their SMILES. Bounds are passed on as bounds.

The target of one test is L-lactate dehydrogenase B chain (Homo sapiens, UniProt P07195). Kind of test: Inhibition of human recombinant carboxy-terminal his-tagged LDHB (1 to 333) expressed in insect cells using pyruvate as substrate after 10 mins by UV endpoint analysis.
L-lactate dehydrogenase B chain, sequence (P07195 whole entry): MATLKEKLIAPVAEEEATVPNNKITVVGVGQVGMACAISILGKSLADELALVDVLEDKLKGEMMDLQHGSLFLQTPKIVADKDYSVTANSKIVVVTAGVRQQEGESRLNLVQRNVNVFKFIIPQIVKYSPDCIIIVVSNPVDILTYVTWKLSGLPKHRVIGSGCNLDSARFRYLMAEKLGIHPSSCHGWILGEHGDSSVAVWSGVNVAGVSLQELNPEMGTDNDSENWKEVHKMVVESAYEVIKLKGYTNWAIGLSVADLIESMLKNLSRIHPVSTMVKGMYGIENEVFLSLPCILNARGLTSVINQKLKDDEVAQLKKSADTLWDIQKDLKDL
What is called IC50 is the concentration that gives 50% inhibition. For the compound `Cc1ccc(NC(=O)CSc2nc(-c3ccc(Cl)cc3)c(C#N)c(=O)[nH]2)cc1C`, the IC50 was more than 100 µM.
Regarding `N#Cc1c(-c2ccc(Cl)cc2)nc(SCC(=O)Nc2ccc(Cl)cc2)[nH]c1=O`, the concentration for half-maximal inhibition (IC50) was more than 100 µM.
The same measure, in the same setting: with `N#Cc1c(-c2ccc(Cl)cc2)nc(SCC(=O)Nc2ccc(F)c(Cl)c2)[nH]c1=O` the figure was more than 100 µM.

In the next test the target is T1, L-lactate dehydrogenase A chain (Homo sapiens, UniProt P00338). Kind of test: Binding affinity to human recombinant carboxy-terminal avi-tagged LDHA (1 to 331) expressed in Escherichia coli by surface plasmon resonance analysis presence of NADH. In a few lines: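 SPR with NADH present; twofold dilution series of analyte injections; K_D obtained by fitting kinetics or the equilibrium dose response; arithmetic mean of 2 separate runs.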
As a reminder, the Kd is the equilibrium constant for the complex coming apart. Regarding `N#Cc1c(-c2ccccc2)nc(SCC(=O)Nc2ccc(S(N)(=O)=O)cc2)[nH]c1=O`, the Kd worked out at 15.4 µM.
The same measure, in the same setting: with `CCc1ccccc1NC(=O)CSc1nc(-c2ccc(Cl)cc2)c(C#N)c(=O)[nH]1` the figure was 1210 µM; with `Cc1cccc(NC(=O)CSc2nc(-c3ccc(Cl)cc3)c(C#N)c(=O)[nH]2)c1C`, 1060 µM; with `CC(C)c1ccc(NC(=O)CSc2nc(-c3ccc(Cl)cc3)c(C#N)c(=O)[nH]2)cc1`, 552 µM.
On the same count and under the same terms, with `COc1ccccc1NC(=O)CSc1nc(-c2ccc(Cl)cc2)c(C#N)c(=O)[nH]1` the figure was 1110 µM.
As for `Cc1ccc(NC(=O)CSc2nc(-c3ccc(Cl)cc3)c(C#N)c(=O)[nH]2)cc1Cl`, the Kd was determined as 466 µM.
As to `Cc1ccc(NC(=O)CSc2nc(-c3ccc(Cl)cc3)c(C#N)c(=O)[nH]2)cc1C`, the Kd is 552 µM.
Still for that read-out and setting: with `N#Cc1c(-c2ccc(Cl)cc2)nc(SCC(=O)Nc2ccc(Cl)cc2)[nH]c1=O` the figure was 570 µM.
Same read-out and setting: under `N#Cc1c(-c2ccc(Cl)cc2)nc(SCC(=O)Nc2ccc(F)c(Cl)c2)[nH]c1=O` stands 314 µM.
Still for that read-out and setting: with `Cc1ccccc1NC(=O)CSc1nc(-c2ccc(Cl)cc2)c(C#N)c(=O)[nH]1` the figure was 1010 µM; with `COc1cccc(-c2nc(SCC(=O)Nc3ccc(S(N)(=O)=O)cc3)[nH]c(=O)c2C#N)c1`, 38.4 µM.

In the next test the target is T1, L-lactate dehydrogenase A chain. The experiment in a line: Inhibition of human recombinant carboxy-terminal his-tagged LDHA (1 to 331) expressed in Escherichia coli using pyruvate as substrate after 10 mins by UV endpoint analysis.
As to `N#Cc1c(-c2ccccc2)nc(SCC(=O)Nc2ccc(S(N)(=O)=O)cc2)[nH]c1=O`, the IC50 turned out to be 12.1 µM.
Same read-out and setting: with `CCc1ccccc1NC(=O)CSc1nc(-c2ccc(Cl)cc2)c(C#N)c(=O)[nH]1` the figure was more than 100 µM; with `CC(Sc1nc(-c2ccccc2)cc(=O)[nH]1)C(=O)Nc1ccc(S(N)(=O)=O)cc1` (racemic), more than 100 µM; with `Cc1cccc(NC(=O)CSc2nc(-c3ccc(Cl)cc3)c(C#N)c(=O)[nH]2)c1C`, more than 100 µM.
With `CC(C)c1ccc(NC(=O)CSc2nc(-c3ccc(Cl)cc3)c(C#N)c(=O)[nH]2)cc1`, the IC50 came to 22.6 µM.
The same measure, in the same setting: under `COc1ccccc1NC(=O)CSc1nc(-c2ccc(Cl)cc2)c(C#N)c(=O)[nH]1` stands more than 100 µM.
On the same count and under the same terms, under `Cc1ccc(NC(=O)CSc2nc(-c3ccc(Cl)cc3)c(C#N)c(=O)[nH]2)cc1Cl` stands 27.6 µM; under `Cc1ccc(NC(=O)CSc2nc(-c3ccc(Cl)cc3)c(C#N)c(=O)[nH]2)cc1C`, 38.6 µM.
On the same count and under the same terms, with `CC(Sc1ncc(C#N)c(=O)[nH]1)C(=O)Nc1ccc(S(N)(=O)=O)cc1` (racemic) the figure was 12.5 µM.
With `N#Cc1c(-c2ccc(Cl)cc2)nc(SCC(=O)Nc2ccc(Cl)cc2)[nH]c1=O`, the IC50 was found to be 55.7 µM.
On to `N#Cc1c(-c2ccc(Cl)cc2)nc(SCC(=O)Nc2ccc(F)c(Cl)c2)[nH]c1=O`, for which the IC50 came out at 46.8 µM.
Same read-out and setting: with `Cc1ccccc1NC(=O)CSc1nc(-c2ccc(Cl)cc2)c(C#N)c(=O)[nH]1` the figure was more than 100 µM; with `COc1cccc(-c2nc(SCC(=O)Nc3ccc(S(N)(=O)=O)cc3)[nH]c(=O)c2C#N)c1`, 42.4 µM.
